ChEMBL document CHEMBL1129459, “Studies on disease-modifying antirheumatic drugs: synthesis of novel quinoline and quinazoline derivatives and their anti-inflammatory effect” (1996)

Legend:
Format in all cases: functional
Rattus norvegicus [1] = assay: Inhibitory effect of 12.5 mg/Kg orally administered compound against swelling of right hand paw as a measure of anti-inflammatory activity; conditions: po
Rattus norvegicus [2] = species: Rattus norvegicus; assay: Effective dose to inhibit the rat's left hand paw swelling by 50%.
Procedure, shortened: (§1)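 Adjuvant arthritis in male Lewis rats, 7 weeks old, n = 7. Rats were sensitized intradermally in the right hind plantar site with 0.05 mL of 0.5% killed M. tuberculosis H37 RA in liquid paraffin. Compound in 0.5% methylcellulose was given p.o. once daily for 14 days, starting day 0. Left hind paw volume was measured on days 0 and 14. ED50 came from linear regression across three or four doses.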

Rattus norvegicus [3] = species: Rattus norvegicus; assay: Bone resorption inhibitory effect was evaluated as calcium released from bone into medium at 10 uM compound concentration, expressed as percent of control; design: scale not given: the % may be the effect or the level left
Procedure, shortened: (§2)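 Rat fetal long-bone (Raisz) assay. A pregnant Sprague–Dawley rat received 50 µCi 45Ca s.c. on gestation day 18. Fetal humeri (radii and ulnae) were taken the next day and cleaned of connective tissue and cartilage. Bones were preincubated 24 h at 37 °C, 5% CO2, in BGJb medium with 2 mg/mL BSA. They were then cultured 2 days with compound at 10 or 30 µM final. Read-out was 45Ca released/(released + bone-retained) ×100, mean of five bones, as % of untreated same-litter controls.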

Rattus norvegicus [4] = assay: Inhibition of adjuvant induced swelling of rat right hind paw by 50 mg/kg p.o. administration.; conditions: route oral
Rattus norvegicus [5] = species: Rattus norvegicus; assay: Effective dose of compound to inhibit the rat's left hand paw swelling by 50%.; procedure, shortened: as §1
Rattus norvegicus [6] = species: Rattus norvegicus; assay: Bone resorption inhibitory effect was evaluated as calcium released from bone into medium at 30 uM compound concentration, expressed as percent of control; design: scale not given: the % may be the effect or the level left; procedure, shortened: as §2
Rattus norvegicus [7] = species: Rattus norvegicus; assay: Bone resorption inhibitory effect was evaluated as calcium released from bone into medium at 25 uM compound concentration, expressed as percent of control; design: scale not given: the % may be the effect or the level left

**Q.** Which inhibition in vivo at 12.5 mg/kg (Rattus norvegicus [1]) does the source give for COc1ccc(-c2nc(Cn3ccnc3C)nc3cc(OC)c(OC)cc23)cc1OC here?
**A.** The inhibition in vivo at 12.5 mg/kg was < 50%.

**Q.** With CCOC(=O)c1c(CCCn2cncn2)nc2cc(OC)c(OC)cc2c1-c1ccc(OC)c(OC)c1 as the compound, how does the inhibition in vivo at 12.5 mg/kg (Rattus norvegicus [1]) read?
**A.** Its inhibition in vivo at 12.5 mg/kg is < 50%.

**Q.** With CCOC(=O)c1c(Cn2ccnc2CC)nc2cc(OC)c(OC)cc2c1-c1ccc(OC)c(OC)c1 as the compound, how does the ED50 (Rattus norvegicus [2]) read?
**A.** The ED50 was 9.1 mg/kg.

**Q.** How did the Activity (Rattus norvegicus [3]) turn out when COC(=O)c1c(CSc2nccn2C)nc2cc(OC)c(OC)cc2c1-c1ccc(OC)c(OC)c1 was run?
**A.** The Activity was 46%.

**Q.** And the inhibition in vivo at 50 mg/kg (Rattus norvegicus [4])?
**A.** The inhibition in vivo at 50 mg/kg was 67%.

**Q.** Which inhibition in vivo at 50 mg/kg (Rattus norvegicus [4]) does the source give for CCOC(=O)c1c(CSc2nccn2C)nc2cc(OC)c(OC)cc2c1-c1ccccc1 here?
**A.** The inhibition in vivo at 50 mg/kg was 31%.

**Q.** For CCOC(=O)c1c(CSc2nccn2CC)nc2cc(OC)c(OC)cc2c1-c1ccc(OC)c(OC)c1, which inhibition in vivo at 50 mg/kg (Rattus norvegicus [4]) is on record?
**A.** The inhibition in vivo at 50 mg/kg was 51%.

**Q.** For CCOC(=O)c1c(Cn2ccnc2C)nc2cc(OC)c(OC)cc2c1-c1ccc(OC)c(OC)c1, which inhibition in vivo at 12.5 mg/kg (Rattus norvegicus [1]) is on record?
**A.** Its inhibition in vivo at 12.5 mg/kg is 55%.

**Q.** For CCOC(=O)c1c(CSc2nccn2C)nc2cc(OC)c(OC)cc2c1-c1ccc(Cl)cc1, which inhibition in vivo at 50 mg/kg (Rattus norvegicus [4]) is on record?
**A.** Its inhibition in vivo at 50 mg/kg is 41%.

**Q.** Which inhibition in vivo at 50 mg/kg (Rattus norvegicus [4]) does the source give for CCOC(=O)c1c(CSc2nccn2C)nc2ccccc2c1-c1ccc(OC)c(OC)c1 here?
**A.** The inhibition in vivo at 50 mg/kg was 33%.

**Q.** How did the ED50 (Rattus norvegicus [2]) turn out when CCOC(=O)c1c(CCc2nccn2C)nc2cc(OC)c(OC)cc2c1-c1ccc(OC)c(OC)c1 was run?
**A.** Its ED50 is 14.7 mg/kg.

**Q.** What about the inhibition in vivo at 50 mg/kg (Rattus norvegicus [4]) of the same compound?
**A.** Its inhibition in vivo at 50 mg/kg is 75%.

**Q.** For CCOC(=O)c1c(CSc2nccn2C)nc2cc(OCC)c(OCC)cc2c1-c1ccc(OC)c(OC)c1, which inhibition in vivo at 50 mg/kg (Rattus norvegicus [4]) is on record?
**A.** The inhibition in vivo at 50 mg/kg was 59%.

**Q.** For CCOC(=O)c1c(CSc2nccn2C)nc2cc(OC)c(OC)cc2c1-c1ccc2c(c1)OCO2, which inhibition in vivo at 50 mg/kg (Rattus norvegicus [4]) is on record?
**A.** The inhibition in vivo at 50 mg/kg was 63%.

**Q.** How did the Activity (Rattus norvegicus [3]) turn out when CCOC(=O)c1c(CSc2nccn2C)nc2cc3c(cc2c1-c1ccc(OC)c(OC)c1)OCCO3 was run?
**A.** Its Activity is 66%.

**Q.** What about the inhibition in vivo at 50 mg/kg (Rattus norvegicus [4]) of the same compound?
**A.** Its inhibition in vivo at 50 mg/kg is 56%.

**Q.** How did the inhibition in vivo at 12.5 mg/kg (Rattus norvegicus [1]) turn out when CCOC(=O)c1c(C[S+]([O-])c2nccn2C)nc2cc(OC)c(OC)cc2c1-c1ccc(OC)c(OC)c1 (centres undefined) was run?
**A.** The inhibition in vivo at 12.5 mg/kg was 73%.

**Q.** What about the ED50 (Rattus norvegicus [2]) of the same compound?
**A.** Its ED50 is 6.5 mg/kg.

**Q.** Which results are given for CCOC(=O)c1c(Cn2ccnc2)nc2cc(OC)c(OC)cc2c1-c1ccc(OC)c(OC)c1?
**A.** inhibition in vivo at 12.5 mg/kg (Rattus norvegicus [1]): 70%; ED50 (Rattus norvegicus [2]): 7.7 mg/kg

**Q.** Which inhibition in vivo at 50 mg/kg (Rattus norvegicus [4]) does the source give for CCOC(=O)c1c(CSc2nccn2C)nc2cc(OC)c(OC)cc2c1-c1ccc(C)cc1 here?
**A.** Its inhibition in vivo at 50 mg/kg is 67%.

**Q.** Which inhibition in vivo at 50 mg/kg (Rattus norvegicus [4]) does the source give for COc1ccc(-c2nc(CSc3nccn3C)nc3cc(OC)c(OC)cc23)cc1OC here?
**A.** Its inhibition in vivo at 50 mg/kg is < 50%.

**Q.** COc1ccc(-c2nc(Cn3cncn3)nc3cc(OC)c(OC)cc23)cc1OC was tested. Which inhibition in vivo at 12.5 mg/kg (Rattus norvegicus [1]) did it give?
**A.** Its inhibition in vivo at 12.5 mg/kg is < 50%.

**Q.** Which inhibition in vivo at 50 mg/kg (Rattus norvegicus [4]) does the source give for COc1ccc(-c2nc(CCc3nccn3C)nc3cc(OC)c(OC)cc23)cc1OC here?
**A.** Its inhibition in vivo at 50 mg/kg is 71%.

**Q.** For CCOC(=O)c1c(CSc2nccn2C)nc2cc(OC)c(OC)cc2c1-c1ccc(OC)c(OC)c1, which ED50 (Rattus norvegicus [5]) is on record?
**A.** The ED50 was 25 mg/kg.

**Q.** And the Activity (Rattus norvegicus [6])?
**A.** Its Activity is 57%.

**Q.** And the inhibition in vivo at 50 mg/kg (Rattus norvegicus [4])?
**A.** The inhibition in vivo at 50 mg/kg was 60%.

**Q.** For CCOC(=O)c1c(CSc2nncn2C)nc2cc(OC)c(OC)cc2c1-c1ccc(OC)c(OC)c1, which ED50 (Rattus norvegicus [5]) is on record?
**A.** The ED50 was 11.6 mg/kg.

**Q.** And the inhibition in vivo at 50 mg/kg (Rattus norvegicus [4])?
**A.** The inhibition in vivo at 50 mg/kg was 66%.

**Q.** Which inhibition in vivo at 50 mg/kg (Rattus norvegicus [4]) does the source give for CCOC(=O)c1c(CS(=O)(=O)c2nccn2C)nc2cc(OC)c(OC)cc2c1-c1ccc(OC)c(OC)c1 here?
**A.** Its inhibition in vivo at 50 mg/kg is 56%.

**Q.** How did the inhibition in vivo at 50 mg/kg (Rattus norvegicus [4]) turn out when CCOC(=O)c1c(CSc2ncc[nH]2)nc2cc(OC)c(OC)cc2c1-c1ccc(OC)c(OC)c1 was run?
**A.** The inhibition in vivo at 50 mg/kg was 60%.

**Q.** For CCOC(=O)c1c(CSc2nccn2C)nc2cc(OC)c(OC)cc2c1-c1ccc(OC)cc1, which inhibition in vivo at 50 mg/kg (Rattus norvegicus [4]) is on record?
**A.** The inhibition in vivo at 50 mg/kg was 64%.

**Q.** For CCOC(=O)c1c(CSc2nccn2C)nc2ccc(OC)cc2c1-c1ccc(OC)cc1, which Activity (Rattus norvegicus [3]) is on record?
**A.** Its Activity is 66%.

**Q.** What about the inhibition in vivo at 50 mg/kg (Rattus norvegicus [4]) of the same compound?
**A.** The inhibition in vivo at 50 mg/kg was 45%.

**Q.** For CCOC(=O)c1c(Cn2cncn2)nc2cc(OC)c(OC)cc2c1-c1ccc(OC)c(OC)c1, which inhibition in vivo at 12.5 mg/kg (Rattus norvegicus [1]) is on record?
**A.** The inhibition in vivo at 12.5 mg/kg was 65%.

**Q.** And the ED50 (Rattus norvegicus [2])?
**A.** Its ED50 is 2.6 mg/kg.

**Q.** What about the Activity (Rattus norvegicus [6]) of the same compound?
**A.** Its Activity is 59%.

**Q.** For COc1cc2c(OC)c3c(c(-c4ccc5c(c4)OCO5)c2cc1OC)C(=O)OC3 [JUSTICIDIN A], which Activity (Rattus norvegicus [7]) is on record?
**A.** The Activity was 48%.

**Q.** And the inhibition in vivo at 50 mg/kg (Rattus norvegicus [4])?
**A.** The inhibition in vivo at 50 mg/kg was 10%.
